Assay results as given in ChEMBL document CHEMBL1142446, “Discovery of 3-acetyl-4-hydroxy-2-pyranone derivatives and their difluoridoborate complexes as a novel class of HIV-1 integrase inhibitors” (Bioorg Med Chem, 2008).
Active and inactive are the calls of the source. No cut-off for these calls is given here.

How the values were obtained:
[1] = target: T1, Human immunodeficiency virus type 1 integrase (Human immunodeficiency virus 1, UniProt Q7ZJM1); experiment: Inhibition of wild-type HIV1 integrase 3'-end processing activity
T1 sequence (Q7ZJM1 whole entry): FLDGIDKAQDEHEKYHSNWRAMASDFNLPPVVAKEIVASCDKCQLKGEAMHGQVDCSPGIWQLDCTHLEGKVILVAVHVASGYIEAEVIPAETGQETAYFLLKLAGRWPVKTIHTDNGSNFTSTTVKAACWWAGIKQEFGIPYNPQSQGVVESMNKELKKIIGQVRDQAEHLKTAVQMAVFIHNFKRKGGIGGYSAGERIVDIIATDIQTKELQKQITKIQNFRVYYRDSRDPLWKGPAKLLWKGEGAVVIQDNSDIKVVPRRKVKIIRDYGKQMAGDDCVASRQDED
In short: (§1)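 Recombinant wild-type HIV-1 integrase (200 nM final) preincubated with inhibitor for 30 min at 30 °C in 25 mM MOPS pH 7.2 with 50 mM NaCl, 7.5 mM MnCl2, 10% DMSO, BSA and thiols. Then 20 nM 5′-³²P-labeled 21-mer duplex substrate (21top/21bot) was added for 1 h. Quenched in formamide dye and resolved on denaturing 20% polyacrylamide–urea gel. Selectivity index = IC50(3′-processing)/IC50(strand transfer).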

[2] = target: T1, Human immunodeficiency virus type 1 integrase; experiment: Inhibition of wild-type HIV1 integrase strand transfer activity; in short: as §1
[3] = target: Human immunodeficiency virus type 1 integrase (Human immunodeficiency virus 1) (UniProt Q7ZJM1); experiment: Selectivity index, ratio of IC50 for wild-type HIV1 integrase 3'-end processing activity to IC50 for wild-type HIV1 integrase strand transfer activity; in short: as §1
Human immunodeficiency virus type 1 integrase (Human immunodeficiency virus 1), sequence (Q7ZJM1 as listed by the source): as the sequence (Q7ZJM1 whole entry) above

[4] = Cytotoxicity against human HCT 116 cells after 72 hrs by MTT assay; type: cell-based; settings: hct-116, 72 h
In short: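 HCT-116 monolayers were seeded at 8 × 10³ cells/well and attached overnight. Compounds in RPMI-1640 with 10% […] were added at a single final concentration of 10 and exposed for 72 h. MTT was then added for 4 h, crystals were dissolved in DMSO, and absorbance was read at 570 nm against blanks.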

[5] = system: HCT-116 (Homo sapiens); experiment: Cytotoxicity against human HCT 116 cells by MTT assay

SMILES	IC50 [1] [µM]	IC50 [2] [µM]	Ratio IC50 [3]	Activity [4] [µM]	Activity [5]
Cc1cc(O)c(C(=O)/C=C/c2ccc(Br)s2)c(=O)o1	65	23	2.8	> 10	
COc1ccc(/C=C/C=C/C2=[O+][B-](F)(F)Oc3cc(C)oc(=O)c32)cc1	11	4	2.5	> 10	inactive
Cc1cc2c(c(=O)o1)C(/C=C/C=C1/N(C)c3ccccc3C1(C)C)=[O+][B-](F)(F)O2	> 100	> 100		> 10	
Cc1cc(O)c(C(=O)/C=C/c2ccc(Br)cc2)c(=O)o1	> 100	> 100		> 10	
CC[NH+](CC)CC.Cc1cc2c(c(=O)o1)C(/C=C/C=C1\O[B-](F)(F)Oc3cc(C)oc(=O)c31)=[O+][B-](F)(F)O2	13	7	1.9	> 10	inactive
COc1ccc(/C=C/C=C/C(=O)c2c(O)cc(C)oc2=O)cc1	> 100	39	> 2.6	> 10	
Cc1cc2c(c(=O)o1)C(/C=C/c1ccc(F)cc1)=[O+][B-](F)(F)O2	9	16	0.6	> 10	
Cc1cc2c(c(=O)o1)C(/C=C/C=C/c1ccc(N(C)C)cc1)=[O+][B-](F)(F)O2	> 100	100		> 10	
COc1ccc(Br)cc1/C=C/C(=O)c1c(O)cc(/C=C/c2ccc(N(C)C)cc2)oc1=O	> 100	100		> 10	
Cc1cc(O)c(C(=O)/C=C/c2ccc(N(C)C)s2)c(=O)o1	19	11	1.8	> 10	
Cc1cc(O)c(C(=O)/C=C/c2ccc(F)cc2)c(=O)o1	64	> 100	< 0.7	> 10	
CN(C)c1ccc(/C=C/C2=[O+][B-](F)(F)Oc3cc(/C=C/c4ccc(N(C)C)cc4)oc(=O)c32)cc1	> 100	> 100		> 10	
Cc1cc2c(c(=O)o1)C(/C=C/c1ccc(N(C)C)s1)=[O+][B-](F)(F)O2	> 100	> 100		> 10	
Cc1cc2c(c(=O)o1)C(/C=C/c1ccc(Br)s1)=[O+][B-](F)(F)O2	9	3	3.2	> 10	inactive
COc1ccc(/C=C/C(=O)c2c(O)cc(/C=C/c3ccc(N(C)C)cc3)oc2=O)cc1	> 100	> 100		> 10	
Cc1cc2c(c(=O)o1)C(/C=C/c1ccc(Br)cc1)=[O+][B-](F)(F)O2	12	4	3.3	> 10	inactive
COc1ccc(Br)cc1/C=C/C1=[O+][B-](F)(F)Oc2cc(/C=C/c3ccc(N(C)C)cc3)oc(=O)c21	> 100	> 100		> 10	
COc1ccc(/C=C/C2=[O+][B-](F)(F)Oc3cc(/C=C/c4ccc(N(C)C)cc4)oc(=O)c32)cc1	> 100	> 100		> 10	
Cc1cc2c(c(=O)o1)C(/C=C/c1ccc(N(C)C)cc1)=[O+][B-](F)(F)O2	> 100	56	> 1.8	> 10	
CN(C)c1ccc(/C=C/C(=O)c2c(O)cc(/C=C/c3ccc(N(C)C)cc3)oc2=O)cc1	> 100	> 100		> 10	
Cc1cc(O)c(C(=O)/C=C/C=C2/N(C)c3ccccc3C2(C)C)c(=O)o1	> 100	> 100		> 10	
Cc1cc(O)c(C(=O)/C=C/C=C/c2ccc(N(C)C)cc2)c(=O)o1	> 100	> 100		> 10	
